Assays:
[1] = test system: L1210, FM3A, Molt/4, CEM and HeLa cells; experiment: Cell growth inhibitory activity, panel of cell lines; assay type: cell-based, murine and human; conditions: for IC50: read-out: IC50 values, range over the cell lines
Outline: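 Murine L1210 leukemia and FM3A mammary carcinoma cells, and human Molt 4, CEM (T-lymphocyte) and HeLa (cervix carcinoma) cells. Cells were suspended at 300,000–500,000 cells/mL and mixed 1:1 with serial dilutions of test compound. Incubated 2 days at 37 °C, then cell number counted with a Coulter counter. IC50 (50% inhibition of proliferation) was taken from dose–response curves as mean ± SE of ≥3 independent experiments.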

[2] = test system: human T-lymphocyte Molt4/C8 cells; experiment: Cell growth inhibitory activity, Molt/4; assay type: cell-based; conditions: Molt4/C8, 48 h, read-out: IC50 Molt4/C8
[3] = test system: murine leukemia (L1210) cells; experiment: Cell growth inhibitory activity, L1210; assay type: cell-based; conditions: Mus musculus, L1210, 48 h, read-out: IC50 L1210
Outline: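 Murine leukemia cells at 300,000-500,000 cells/mL were mixed 1:1 with dilutions of test compound and incubated at 37 °C for two days. Cell number was counted with a Coulter counter. IC50 is the concentration inhibiting proliferation by 50%, taken from dose–response curves as mean ± SE of at least three independent experiments.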

[4] = test system: murine mammary carcinoma (FM3A) cells; experiment: Cell growth inhibitory activity, FM3A; assay type: cell-based; conditions: Mus musculus, 48 h, read-out: IC50 FM3A/0
[5] = test system: K562 (human chronic myelogenous leukemia) cells; experiment: Flow cytometric analysis of cell cycle distribution; assay type: cell-based; conditions: 24 h, compound at concentration inhibiting 100% cell growth
bovine brain tubulin = experiment: Inhibition of tubulin polymerization; assay type: biochemical
[6] = test system: K562 (human chronic myelogenous leukemia) cells; experiment: Concentration inhibiting 100% cell growth of K562 cells; assay type: cell-based
[7] = test system: human cervix carcinoma (HeLa) cells; experiment: Cell growth inhibitory activity, HeLa; assay type: cell-based

Question: With `COc1ccc2c3c(oc2c1)C(=O)c1cc(OC)c(OC)c(OC)c1-3` [Compound 4ac, 3,8,9,10-tetramethoxy-6H-benzo[b]indeno[1,2-d]furan-6-one] as the compound, how does the “antiproliferative activity (in words)” value ([1]; five cell lines) read?
Answer: completely inactive

Question: What about the IC50 [2] of the same compound?
Answer: > 10 µM

Question: With `COc1cc(C(=O)c2cc3cc(OC)c(OC)c(OC)c3o2)cc(OC)c1OC` [Compound 4k, (5,6,7-Trimethoxybenzofuran-2-yl)(3,4,5-trimethoxyphenyl)methanone] as the compound, how does the IC50 [2] read?
Answer: > 10 µM

Question: What does the source list for `COc1ccc2c(N)c(C(=O)c3cc(OC)c(OC)c(OC)c3)oc2c1` [Compound 3a]?
Answer: IC50 [1]: 0.087 to 0.43 µM; IC50 [3]: 0.43 ± 0.04 µM; IC50 [4]: 0.28 ± 0.16 µM

Question: What does the source list for `COc1cc(C(=O)c2oc3cc(F)ccc3c2C)cc(OC)c1OC` [Compound 4u, (6-Fluoro-3-methylbenzofuran-2-yl)(3,4,5-trimethoxyphenyl)methanone]?
Answer: effect on cell cycle distribution [5]: accumulate in late S phase; sub-G0–G1 peak (apoptotic peak, A) [5]: 20–44%; antitubulin polymerization activity (in words) (bovine brain tubulin): weak antitubulin polymerization activity; concentration able to inhibit 100% cell growth after 24 h [6]: 1.62 µM

Question: With `CCOc1ccc2c(C)c(C(=O)c3cc(OC)c(OC)c(OC)c3)oc2c1` [Compound 4t, (6-Ethoxy-3-methylbenzofuran-2-yl)(3,4,5-trimethoxyphenyl)methanone] as the compound, how does the “fold increase of activity relative to 4r” value ([1]; L1210, FM3A, Molt/4 and CEM cells) read?
Answer: 10 fold

Question: What about the IC50 [1] of the same compound?
Answer: 0.0012 to 0.0063 µM

Question: What about the “fold increase of activity relative to 4r” value [7] of the same compound?
Answer: 2 fold

Question: How did the IC50 [1] turn out when `COc1ccc2cc(C(=O)c3cc(OC)c(OC)c(OC)c3)oc2c1` [Compound 4d, (6-Methoxybenzofuran-2-yl)(3,4,5-trimethoxyphenyl)methanone] was run?
Answer: 0.059 to 0.11 µM

Question: With `COc1ccc(/C=C\c2cc(OC)c(OC)c(OC)c2)cc1O` [CA4, combretastatin A-4] as the compound, how does the IC50 [3] read?
Answer: 0.0028 ± 0.0011 µM

Question: For `COc1ccc2c(N(C)C)c(C(=O)c3cc(OC)c(OC)c(OC)c3)oc2c1` [Compound 3b], which IC50 [1] is on record?
Answer: 0.048 to 0.078 µM

Question: What about the IC50 [3] of the same compound?
Answer: 0.065 ± 0.005 µM

Question: What about the IC50 [4] of the same compound?
Answer: 0.059 ± 0.005 µM

Question: `COc1cc(C(=O)c2cc3cc(Cl)ccc3o2)cc(OC)c1OC` [Compound 4g, (5-Chlorobenzofuran-2-yl)(3,4,5-trimethoxyphenyl)methanone] was tested. Which IC50 [2] did it give?
Answer: > 10 µM

Question: For `COc1cc(C(=O)c2cc3ccc(OC)c(O)c3o2)cc(OC)c1OC` [Compound 4i, (7-Hydroxy-6-methoxybenzofuran-2-yl)(3,4,5-trimethoxyphenyl)methanone], which IC50 [2] is on record?
Answer: > 10 µM

Question: How did the IC50 [2] turn out when `COc1cc(C(=O)c2cc3ccc(O)cc3o2)cc(OC)c1OC` [Compound 4m, (6-Hydroxybenzofuran-2-yl)(3,4,5-trimethoxyphenyl)-methanone] was run?
Answer: > 10 µM

Question: How did the IC50 [2] turn out when `COc1cc(C(=O)c2cc3cc(Br)ccc3o2)cc(OC)c1OC` [Compound 4h, (5-Bromobenzofuran-2-yl)(3,4,5-trimethoxyphenyl)methanone] was run?
Answer: > 10 µM

Question: With `COc1ccc2c(C)c(C(=O)c3cc(OC)c(OC)c(OC)c3)oc2c1` [Compound 4r, (6-Methoxy-3-methylbenzofuran-2-yl)(3,4,5-trimethoxyphenyl)methanone] as the compound, how does the IC50 [1] read?
Answer: 0.003 to 0.027 µM

Question: `COc1ccc2cc(C(OC)c3cc(OC)c(OC)c(OC)c3)oc2c1` (stereo not shown) [Compound 4aa, 6-methoxy-2-(methoxy(3,4,5-trimethoxyphenyl)methyl)benzofuran] was tested. Which IC50 [2] did it give?
Answer: > 10 µM

Question: With `COc1cc(C(=O)c2cc3c(OC)cccc3o2)cc(OC)c1OC` [Compound 4b, (4-Methoxybenzofuran-2-yl)(3,4,5-trimethoxyphenyl)methanone] as the compound, how does the “sub-G0–G1 peak (apoptotic peak, A)” value [5] read?
Answer: 20–44%

Question: Which IC50 [2] does the source give for `COc1cc(C(=O)c2cc3cccc(O)c3o2)cc(OC)c1OC` [Compound 4n, (7-Hydroxybenzofuran-2-yl)(3,4,5-trimethoxyphenyl)-methanone] here?
Answer: > 10 µM

Question: Which “sub-G0–G1 peak (apoptotic peak, A)” value [5] does the source give for `COc1cc(C(=O)c2oc3ccc(O)cc3c2C)cc(OC)c1OC` [Compound 4w, (5-Hydroxy-3-methylbenzofuran-2-yl)(3,4,5-trimethoxyphenyl)methanone] here?
Answer: 20–44%

Question: With `COc1ccc2cc(C(=S)c3cc(OC)c(OC)c(OC)c3)oc2c1` [Compound 4y, (6-methoxybenzofuran-2-yl)(3,4,5-trimethoxyphenyl)methanethione] as the compound, how does the IC50 [2] read?
Answer: 0.1 ± 0.01 µM

Question: For `COc1cc(C(=O)c2cc3cc(O)ccc3o2)cc(OC)c1OC` [Compound 4l, (5-Hydroxybenzofuran-2-yl)(3,4,5-trimethoxyphenyl)-methanone], which IC50 [2] is on record?
Answer: > 10 µM

Question: With `COc1cc(C(=O)c2oc3cccc(OC)c3c2C)cc(OC)c1OC` [Compound 4p, (4-Methoxy-3-methylbenzofuran-2-yl)(3,4,5-trimethoxyphenyl)methanone] as the compound, how does the “effect on cell cycle distribution” value [5] read?
Answer: accumulate in late S phase

Question: What about the “sub-G0–G1 peak (apoptotic peak, A)” value [5] of the same compound?
Answer: 20–44%
